Assay outcomes: PubChem BioAssay, several laboratories
T cruzi inh: T. cruzi replication inhibition; AID 1885; T. cruzi beta-gal in NIH3T3, luminescence, 90 h; 1.4% of 300,000 active; inhibition, % (no concentration beside the values);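 active = mean inhibition across valid replicates above about 55%, limit read from the data; inconclusive = mean below that limit but half or more replicates reach it; inactive = mean below it, under half of replicates reach it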;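 note: signal also drops with host cell toxicity which is not excluded here; 0% = plate median of DMSO wells and 100% = zero luminescence signal; higher percent means less beta-gal luminescence so fewer parasites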
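assay system = mouse NIH/3T3 fibroblasts infected with β-gal-expressing T. cruzi Tulahuen C4 | input = 5,000 NIH/3T3 host cells per well | buffer or medium = DMEM plus 2% FBS | timing = 3 h host attachment, then at least 90 h co-culture | measured by = GalScreen luminescence, 60 min | evaluation = luminescence reflecting intracellular parasite burden, expressed as percent inhibition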
PolyA inhibitor: inhibitors of polyadenylation in S. cerevisiae; S. cerevisiae SKY197-pL101 polyadenylation reporter, beta-gal luminescence; efflux-impaired pdr1/pdr3 knockout yeast; score 100 = 6 SD above DMSO; activity score, % at 12 µM; 0.02% of 300,000 active;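 active = lowest replicate activity score at least 50, where 100 means six control SD above control mean; inconclusive = lowest score under 50 but half or more replicates reach 50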;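 note: yeast exposed to compound for 9 h at 30 °C; higher score means more reporter readthrough which indicates perturbed polyadenylation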
AI-2 QS mod: modulates the Vibrio harveyi AI-2 quorum sensing system; Vibrio harveyi JMH597 AI-2 luminescence/OD600 ratio, 9 h; active compounds read low; strain lacks LuxN and CqsS sensors; 0 = neutral-control median; activity change, % at 7.5 µM; 0.4% of 300,000 active; AID 2094; in the data active = activity change below about -75%, passing the limit was not always enough; inconclusive = no clear call, values can overlap the other calls;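 note: luminescence divided by OD600 gain over 9 h not by final OD600 alone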
HDAC3 inh: inhibitors of human histone deacetylase 3. O15379. recombinant HDAC3, fluorogenic peptide/trypsin coupled, fluorescence. inhibition, % at 8.3 µM. 0.15% of 320,000 active. AID 2718; in the data active = inhibition above about 26%, passing the limit was not always enough; inconclusive = no clear call, values can overlap the other calls
Target sequence (O15379 whole entry, looked up): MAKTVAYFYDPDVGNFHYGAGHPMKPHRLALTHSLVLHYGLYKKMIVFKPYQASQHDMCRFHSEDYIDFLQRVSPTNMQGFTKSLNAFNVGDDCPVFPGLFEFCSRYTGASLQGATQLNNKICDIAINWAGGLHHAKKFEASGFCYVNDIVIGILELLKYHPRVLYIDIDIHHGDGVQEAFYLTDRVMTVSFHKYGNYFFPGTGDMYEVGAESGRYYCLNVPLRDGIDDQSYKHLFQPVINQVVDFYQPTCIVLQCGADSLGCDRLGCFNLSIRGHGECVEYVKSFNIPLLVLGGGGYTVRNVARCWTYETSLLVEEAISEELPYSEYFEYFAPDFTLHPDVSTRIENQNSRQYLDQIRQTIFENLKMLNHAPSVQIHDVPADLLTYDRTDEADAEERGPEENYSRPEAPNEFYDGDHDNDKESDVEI
Efflux pump mplx: inhibitors of Candida antifungal efflux pumps expressed in yeast. 0.44% of 330,000 active. inhibition, % at 10 µM. S. cerevisiae Candida pump triplex, Nile Red efflux;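 active = plate passing quality check with inhibition over a set limit, or well fluorescence over plate mean plus 4 SD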;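 note: Nile Red retained in pooled yeast measured as flow cytometry median fluorescence; 0% = buffer negative control and 100% = Enniatin B positive control; higher means more Nile Red kept so more efflux inhibition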
Active calls of the source: *; ? = inconclusive; · = not tested or not shown. A selection: hits, their analogues and other compounds. The true share with any hit is near 2.2%.

SMILES	T cruzi inh	PolyA inhibitor	AI-2 QS mod	HDAC3 inh	Efflux pump mplx
CCOc1ccc(/C=C/C(=O)OCC(=O)NCCc2ccc(OCC)c(OCC)c2)cc1OC	15	-18	25	8	0
CNC(=O)/C(C#N)=C/c1c(N(Cc2ccccc2)Cc2ccccc2)nc2ccccn2c1=O	11	-12	32	·	-1
CC#CCN1c2ccccc2[C@]23C[C@@H](C(=O)OC)N(C(=O)NC4CCCCC4)C2=NC(C(=O)OC)=C(C(=O)OC)[C@H]13	13	13	14	-6	0
Cc1ccc(NC(=O)C(C)N2CCCC2)cc1Cl (stereo not drawn)	4	9	23	-3	0
Cc1ccc(NC(=O)Nc2cccc([N+](=O)[O-])c2)cc1F	55*	-4	-6	·	0
Cc1cc(C)c(NC(=O)CNC(=O)COC(=O)C2=COCCO2)c(C)c1	-9	?	13	-1	0
Oc1c(N=NC(=S)Nc2ccccc2F)c2ccccc2n1Cc1cccc(Cl)c1	57*	0	5	6	0
CN(C)c1ccc2c(c1)Sc1cc(N(C)C)ccc1N2C(=O)c1ccccc1	60*	-52	27	-3	0
CCOC(=O)c1sc2nc(CC(=O)OC)nc(NCCN3CCOCC3)c2c1C	6	0	-3	·	·
CCCCc1ccc(/C(C)=N/Nc2cc(N3CCOCC3)nc(C)n2)cc1	62*	3	1	10	0
O=C(NC1CCCc2c1cnn2-c1ccc(F)cc1F)c1ccccn1 (stereo not drawn)	-1	9	13	-5	0
O=C(N/N=C/c1ccccc1)c1c(O)c2ccccc2[nH]c1=O	7	?	2	-2	0
N=c1c(S(=O)(=O)c2ccc(Cl)cc2)cc2c(=O)n3ccccc3nc2n1C1CCCC1	55*	1	4	-10	0
COc1ccccc1CN1CCN(Cc2nc(-c3cccs3)no2)CC1	61*	?	23	-4	0
CC1=Nc2ccccc2/C1=C/c1sc(=N)n(-c2nccs2)c1O	63*	-3	20	0	0
Cc1cc(C)nc(NS(=O)(=O)c2ccc(NC(=O)c3ccc(O)cc3O)cc2)n1	-8	?	13	-24	0
COc1cc(/C=C2\SC(=S)N(NC(=O)c3ccccc3OC)C2=O)ccc1O	-3	10	16	-2	0
COc1cccc2sc(Nc3nc(-c4ccncc4)cs3)nc12	76*	-21	6	0	0
Cc1nc2c(c3c1[nH]c1ccccc13)C(O)CC(C)(C)C2 (stereo not drawn)	8	7	-10	-155	0
Cc1ccc(NC(=O)C(Cc2ccccc2)N2C(=O)C3C4CCC(C4)C3C2=O)cc1Cl (stereo not drawn)	78*	2	6	0	0
CC1(C)C(=O)Nc2ccccc2N1C(=O)COC(=O)CSc1ccc(F)cc1	·	·	·	0	0
CC1CCc2c(sc(NC(=O)Cn3cnc([N+](=O)[O-])n3)c2C(N)=O)C1 (stereo not drawn)	68*	10	15	-5	0
CC(=O)C1=C(C)NC(SCC(=O)c2ccc(Cl)cc2Cl)=C(C#N)C1c1ccco1 (stereo not drawn)	66*	-2	46	16	0
CCOC(=O)C(NC(=O)CC)(Nc1ccc(S(N)(=O)=O)cc1)C(F)(F)F (stereo not drawn)	5	0	-8	2	0
COc1ccc(C2CC(=O)C3=C(C2)Nc2ncnn2C3c2ccccc2C)c(OC)c1 (stereo not drawn)	61*	-6	21	6	0
SMILES	T cruzi inh	PolyA inhibitor	AI-2 QS mod	HDAC3 inh	Efflux pump mplx
O=C(CSc1oc(-c2cccs2)nc1S(=O)(=O)c1ccccc1)NC1CCCCC1	60*	-24	-5	1	0
CNCCCOc1ccc(C(C)(C)c2ccccc2)cc1	28	-6	2	·	·
Cn1c(=O)c2c(nc(Cc3ccc(N)cc3)n2C)n(C)c1=O	1	1	13	0	0
Cc1ccc(C2=NN(S(C)(=O)=O)C(c3cccs3)C2)cc1 (stereo not drawn)	-8	5	12	-7	0
Cc1cc(=O)[nH]c(SCC(=O)c2c(N)n(C)c(=O)n(C)c2=O)n1	0	-16	15	-1	0
O=C(CSc1nnc(COc2ccc(F)cc2)o1)N1c2ccccc2CCc2ccccc21	57*	2	19	-3	0
CN(C)CCN(C(=O)c1ccc(S(=O)(=O)N(C)c2ccccc2)cc1)c1nc2ccc(Cl)cc2s1	63*	-9	9	7	0
Cc1ccc(NCC(=O)c2ccc(C)cc2)cc1	56*	3	-13	3	0
CCNC(=S)N1CCn2c(nc3ccccc32)C1	-10	8	27	-2	0
O=C(CSc1cccc[n+]1[O-])NN(c1ccccc1)c1ccccc1	-2	7	32	·	0
Cc1nc(NC(=O)c2cccnc2Cl)sc1C	-10	-6	6	-3	0
Cc1cccc2cc(CN(Cc3cccs3)Cc3nnnn3Cc3ccccc3)c(=O)[nH]c12	63*	22	6	-1	0
CCOC(=O)c1cc2c(=O)n3ccccc3nc2n(C(C)C)c1=NC(=O)c1c(-c2ccccc2Cl)noc1C	63*	-28	0	-3	0
Cc1c(C(=O)N2CCN(c3cccc(Cl)c3)CC2)cccc1[N+](=O)[O-]	8	-6	15	-1	0
CCN1CCN(CCOc2ccc(Br)cc2C)CC1	48	3	13	0	0
Cc1ccc(CNC(=O)CCc2ccc(S(=O)(=O)NC3CCCCC3)cc2)cc1	-5	-20	18	-4	0
Cc1ccc(C(=O)n2nnc3ccccc32)cc1	-6	-15	6	97*	0
C/C(=N\NC(=S)Nc1ccccc1C)c1cc2ccccc2o1	59*	4	9	10	0
COc1cc(NC(=O)c2ccco2)c(OC)cc1NC(=O)Nc1cccc(Cl)c1	57*	-15	6	-2	0
O=C(Nc1ccc(N2CCN(C(=O)c3ccc(Cl)cc3)CC2)cc1)c1ccc([N+](=O)[O-])o1	93*	-16	8	·	·
Cc1nc2ccc(S(=O)(=O)NCC(=O)NC(C)c3ccccc3)cc2s1 (stereo not drawn)	-11	1	-97*	0	0
O=S(=O)(Nc1cccc2cccnc12)c1ccccc1	11	14	-1	0	0
O=C(Oc1ccccc1)c1ccc2c(c1)C(=O)N(Cc1ccncc1)C2=O	0	-19	5	-1	0
COc1cccc(CNC(=O)c2nnn(CC(=O)Nc3ccc(Br)cc3)c2N)c1	11	3	20	-4	0
O=S(=O)(NCC(c1cccnc1)N1CCN(Cc2ccccc2)CC1)c1ccccc1 (stereo not drawn)	62*	13	8	-2	0
CC1CC(C)CN(CCOCCSc2ccccc2)C1 (stereo not drawn)	60*	-13	7	?	0
COC(=O)N1CCCc2cc(C)ccc21	0	4	5	-1	0
